# Where “and” joins values, the source holds several entries; their conditions need not be identical. Identical values can stand only once.
# Tested on: Fibroblast
# Test: Multiplex assay against human fibroblast
# Type: toxicity, cell-based
# Conditions: number of replicates 2
# How it was run: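 Four dyes were applied at seeding to live cells: Hoechst33342, BioTracker Green Microtubule Cytoskeleton Dye, MitoTracker Red and Annexin V Alexa Fluor 680. Imaging after compound addition used a CQ1 microscope at 37°C and 5% CO2. CellPathfinder machine-learning gating then sorted cells into Hoechst high-intensity objects or normal cells, normal cells into healthy, pyknosed or fragmented nuclei, and pyknosed cells into mitotic or apoptotic, with tubulin, mitochondrial-mass and membrane-permeability phenotypes given as per cents of healthy-nucleus cells.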
# [1] = 12 h, 1 µM, compound concentration 1 uM
# [2] = 12 h, 10 µM, compound concentration 10 uM
# [3] = 24 h, 1 µM, compound concentration 1 uM
# [4] = 24 h, 10 µM, compound concentration 10 uM
# [5] = 48 h, 1 µM, compound concentration 1 uM
# [6] = 48 h, 10 µM, compound concentration 10 uM
structure (smiles),measurement,setting,value
CN(C)[C@H]1CC[C@H](Nc2ncc3ncnc(Nc4ccc(F)c(Cl)c4)c3n2)CC1,Population Apoptotic (%),[1],68% and 45%
same,Population Fragmented Nuclei (%),[1],26% and 29%
same,Population Healthy Nuclei (%),[1],54% and 50%
same,Population Hoechst High Intensity Objects (%),[1],1% and 0%
same,Population Membrane Permeable-Phenotype (%),[1],4% and 9%
same,Population Mitochondria Different-Phenotype (%),[1],1%
same,Population Mitotic Cells (%),[1],31% and 55%
same,Population Normal (%),[1],98% and 99%
same,Population Pyknosed Nuclei (%),[1],18% and 19%
same,Population Tubulin-Different-Phenotype (%),[1],16% and 11%
same,Total Cell Count,[1],309 and 205
same,Population Apoptotic (%),[2],31% and 27%
same,Population Fragmented Nuclei (%),[2],30% and 24%
same,Population Healthy Nuclei (%),[2],45% and 51%
same,Population Hoechst High Intensity Objects (%),[2],18% and 10%
same,Population Membrane Permeable-Phenotype (%),[2],2% and 3%
same,Population Mitochondria Different-Phenotype (%),[2],0%
same,Population Mitotic Cells (%),[2],68% and 72%
same,Population Normal (%),[2],81% and 89%
same,Population Pyknosed Nuclei (%),[2],24% and 23%
same,Population Tubulin-Different-Phenotype (%),[2],4% and 3%
same,Total Cell Count,[2],681 and 574
same,Population Apoptotic (%),[3],54% and 67%
same,Population Fragmented Nuclei (%),[3],28% and 20%
same,Population Healthy Nuclei (%),[3],48% and 63%
same,Population Hoechst High Intensity Objects (%),[3],0%
same,Population Membrane Permeable-Phenotype (%),[3],3% and 6%
same,Population Mitochondria Different-Phenotype (%),[3],1% and 2%
same,Population Mitotic Cells (%),[3],45% and 32%
same,Population Normal (%),[3],100% and 99%
same,Population Pyknosed Nuclei (%),[3],23% and 16%
same,Population Tubulin-Different-Phenotype (%),[3],11% and 13%
same,Total Cell Count,[3],208 and 288
same,Population Apoptotic (%),[4],18% and 27%
same,Population Fragmented Nuclei (%),[4],27% and 28%
same,Population Healthy Nuclei (%),[4],44% and 47%
same,Population Hoechst High Intensity Objects (%),[4],19% and 27%
same,Population Membrane Permeable-Phenotype (%),[4],6% and 3%
same,Population Mitochondria Different-Phenotype (%),[4],0% and 1%
same,Population Mitotic Cells (%),[4],81% and 72%
same,Population Normal (%),[4],80% and 72%
same,Population Pyknosed Nuclei (%),[4],27% and 24%
same,Population Tubulin-Different-Phenotype (%),[4],5% and 4%
same,Total Cell Count,[4],464 and 636
same,Population Apoptotic (%),[5],68% and 56%
same,Population Fragmented Nuclei (%),[5],22% and 32%
same,Population Healthy Nuclei (%),[5],61% and 50%
same,Population Hoechst High Intensity Objects (%),[5],2% and 0%
same,Population Membrane Permeable-Phenotype (%),[5],7% and 9%
same,Population Mitochondria Different-Phenotype (%),[5],0%
same,Population Mitotic Cells (%),[5],31% and 43%
same,Population Normal (%),[5],97% and 99%
same,Population Pyknosed Nuclei (%),[5],15% and 17%
same,Population Tubulin-Different-Phenotype (%),[5],10% and 6%
same,Total Cell Count,[5],264 and 218
same,Population Apoptotic (%),[6],20% and 21%
same,Population Fragmented Nuclei (%),[6],31% and 34%
same,Population Healthy Nuclei (%),[6],38% and 37%
same,Population Hoechst High Intensity Objects (%),[6],22% and 26%
same,Population Membrane Permeable-Phenotype (%),[6],5% and 1%
same,Population Mitochondria Different-Phenotype (%),[6],0%
same,Population Mitotic Cells (%),[6],79% and 78%
same,Population Normal (%),[6],77% and 73%
same,Population Pyknosed Nuclei (%),[6],30% and 27%
same,Population Tubulin-Different-Phenotype (%),[6],5% and 2%
same,Total Cell Count,[6],527 and 613
CS(=O)(=O)c1ccc(C(=O)Nc2cccc(COc3ccc(Br)cc3CN3CCC[C@H](O)C3)c2)c(Cl)c1.O=CO,Population Healthy Nuclei (%),[1],71% and 60%
same,Population Hoechst High Intensity Objects (%),[1],0%
same,Population Mitotic Cells (%),[1],55% and 58%
same,Population Pyknosed Nuclei (%),[1],17% and 22%
same,Total Cell Count,[1],200 and 202
same,Population Healthy Nuclei (%),[2],52% and 60%
same,Population Hoechst High Intensity Objects (%),[2],0%
same,Population Mitotic Cells (%),[2],49% and 62%
same,Population Pyknosed Nuclei (%),[2],18%
same,Total Cell Count,[2],221 and 338
same,Population Healthy Nuclei (%),[3],72% and 64%
same,Population Hoechst High Intensity Objects (%),[3],0%
same,Population Mitotic Cells (%),[3],38% and 53%
same,Population Pyknosed Nuclei (%),[3],21%
same,Total Cell Count,[3],214 and 180
same,Population Healthy Nuclei (%),[4],50% and 65%
same,Population Hoechst High Intensity Objects (%),[4],0%
same,Population Mitotic Cells (%),[4],35% and 26%
same,Population Pyknosed Nuclei (%),[4],21% and 12%
same,Total Cell Count,[4],261 and 390
same,Population Healthy Nuclei (%),[5],73% and 72%
same,Population Hoechst High Intensity Objects (%),[5],0%
same,Population Mitotic Cells (%),[5],20% and 29%
same,Population Pyknosed Nuclei (%),[5],12%
same,Total Cell Count,[5],198 and 185
same,Population Healthy Nuclei (%),[6],54% and 63%
same,Population Hoechst High Intensity Objects (%),[6],0%
same,Population Mitotic Cells (%),[6],10% and 9%
same,Population Pyknosed Nuclei (%),[6],7%
same,Total Cell Count,[6],285 and 416
